# ChEMBL document CHEMBL1155141, “Pyrophosphorolytic excision of nonobligate chain terminators by hepatitis C virus NS5B polymerase” (Antimicrob Agents Chemother, 2007)
# Activity calls are given as the source filed them. No cut-off for these calls is given here.
# How the values were obtained:
# Hepacivirus hominis [1] = experiment: Ratio of IC50 for HCV NS5B polymerase S282T mutant to IC50 for HCV NS5B polymerase by single-nucleotide incorporation assay
# Procedure, shortened: (§1)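 Run 30 min with 3 μM each NTP, competing nucleotide 300 nM. Full-length product was resolved on urea gels and quantified by phosphorimager. IC50 came from a four-parameter logistic fit, three independent experiments. The ratio is S282T IC50 over wild-type IC50.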
# [2] = target: RNA-directed RNA polymerase (Hepacivirus hominis, UniProt O39930, S282T); experiment: Inhibition of HCV NS5B polymerase S282T mutant assessed as blocking of full length RNA product formation by single-nucleotide incorporation assay; procedure, shortened: as §1
# RNA-directed RNA polymerase, sequence (O39930 entry or part of it S282T): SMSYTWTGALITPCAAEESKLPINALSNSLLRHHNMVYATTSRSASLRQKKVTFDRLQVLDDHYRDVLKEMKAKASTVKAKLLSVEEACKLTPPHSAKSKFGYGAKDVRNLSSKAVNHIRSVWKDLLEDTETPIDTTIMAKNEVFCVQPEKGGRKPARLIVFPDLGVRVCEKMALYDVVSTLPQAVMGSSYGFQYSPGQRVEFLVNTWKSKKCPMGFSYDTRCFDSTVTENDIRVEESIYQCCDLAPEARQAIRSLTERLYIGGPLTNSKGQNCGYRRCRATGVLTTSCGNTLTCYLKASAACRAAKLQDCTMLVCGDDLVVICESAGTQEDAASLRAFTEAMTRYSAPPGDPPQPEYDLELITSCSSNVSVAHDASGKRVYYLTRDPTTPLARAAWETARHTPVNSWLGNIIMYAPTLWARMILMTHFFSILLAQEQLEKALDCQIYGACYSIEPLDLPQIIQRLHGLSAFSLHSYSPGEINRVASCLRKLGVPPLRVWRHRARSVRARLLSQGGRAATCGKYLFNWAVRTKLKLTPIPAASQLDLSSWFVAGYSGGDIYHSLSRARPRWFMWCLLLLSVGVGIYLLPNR
# [3] = Inhibition of HCV NS5B polymerase assessed as blocking of full length RNA product formation by single-nucleotide incorporation assay; design: species or system Hepacivirus hominis; procedure, shortened: as §1
# Hepacivirus hominis [4] = experiment: Inhibition of HCV NS5B polymerase assessed as chain termination of RNA synthesis
SMILES,Ratio IC50 (Hepacivirus hominis [1]),IC50 [2],IC50 [3],Activity (Hepacivirus hominis [4])
C[C@@]1(O)[C@H](O)[C@@H](COP(=O)(O)OP(=O)(O)OP(=O)(O)O)O[C@H]1n1ccc(N)nc1=O [2'-C-METHYLCYTIDINE TRIPHOSPHATE],9.5,60 µM,6.3 µM,
O=c1ccn([C@@H]2O[C@H](COP(=O)(O)OP(=O)(O)OP(=O)(O)O)C[C@H]2O)c(=O)[nH]1,,,,Active
Nc1ccn([C@@H]2O[C@H](COP(=O)(O)OP(=O)(O)OP(=O)(O)O)C[C@H]2O)c(=O)n1,1.7,0.77 µM,0.46 µM,Active
Nc1nc2c(ncn2[C@@H]2O[C@H](COP(=O)(O)OP(=O)(O)OP(=O)(O)O)C[C@H]2O)c(=O)[nH]1,,,,Active
Nc1ncnc2c1ncn2[C@@H]1O[C@H](COP(=O)(O)OP(=O)(O)OP(=O)(O)O)C[C@H]1O,2,8.8 µM,4.4 µM,Active
C[C@@]1(O)[C@H](O)[C@@H](COP(=O)(O)OP(=O)(O)OP(=O)(O)O)O[C@H]1n1cnc2c(N)ncnc21,> 24,> 100 µM,4.2 µM,
